# ADAM10 inh: human ADAM10 inhibitors, primary screen, biochemical, QFRET, HTS; Disintegrin and metalloproteinase domain-containing protein 10 (Homo sapiens), O14672; recombinant ADAM10, EDANS/DABCYL FRET peptide cleavage, 3 h; inhibition, % at 7 µM; 370,000 compounds, 0.62% hits; AID 720582, 2013;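 active = inhibition above a per-campaign cutoff equal to the mean of compounds falling between control-based bounds plus 3 SD, cut at about 20% in these data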;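 also: 0% = DMSO wells while the 100% control is not disclosed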
# DDE Tn7 FP inh: inhibitors of Tn7 peptide binding to fibrin DD(E), primary screen, biochemical, fluorescence polarization, human fibrin, Tn7 probe; FP displacement of FITC-Tn7 peptide from fibrin DD(E); 0% = median of compound wells per plate; 370,000 compounds, 0.13% hits; Fibrinogen beta chain (Homo sapiens), P02675; AID 720508, 2013; inhibition, % at 8.3 µM;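 active = inhibition above the mean of compounds falling within the control limits plus 3 SD of them, cut at about 14% in these data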;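 also: 0% = plate median of compound wells and 100% = 10 µM Aha-Tn7 peptide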
# Target sequence (P02675 whole entry, looked up): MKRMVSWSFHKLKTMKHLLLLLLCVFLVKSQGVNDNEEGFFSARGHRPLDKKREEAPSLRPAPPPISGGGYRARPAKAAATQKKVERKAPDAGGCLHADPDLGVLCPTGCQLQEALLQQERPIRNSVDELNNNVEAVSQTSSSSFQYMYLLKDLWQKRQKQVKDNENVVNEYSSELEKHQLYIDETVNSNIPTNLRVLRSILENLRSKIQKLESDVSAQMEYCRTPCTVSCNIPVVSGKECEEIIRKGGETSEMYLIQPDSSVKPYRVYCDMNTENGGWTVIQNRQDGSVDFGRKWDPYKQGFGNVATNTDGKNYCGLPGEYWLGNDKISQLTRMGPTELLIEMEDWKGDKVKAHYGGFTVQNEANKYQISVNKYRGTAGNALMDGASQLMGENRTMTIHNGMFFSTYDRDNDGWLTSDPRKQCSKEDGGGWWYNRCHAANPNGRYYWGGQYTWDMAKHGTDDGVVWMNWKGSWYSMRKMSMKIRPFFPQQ
#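 Test system – human fibrin DD(E) · Times – 10 min preincubation, 3 h with tracer, room temperature · Detection – fluorescence polarization of the labelled Tn7 tracer · Measure – percent inhibition normalized to high-control wells · Benchmarks – high control wells with 10 µM unlabelled Aha-Tn7 peptide (full inhibition) · Repeats – singlicate testing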
# Tn6 DDE FP: inhibitors of Tn6 peptide binding to fibrin DD(E), primary screen, biochemical, fluorescence polarization, human fibrin, Tn6 probe; Fibrin DD(E) TRITC-Tn6 fluorescence polarization displacement; inhibition, % at 8.3 µM; 370,000 compounds, 0.21% hits;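 active = inhibition above a per-campaign cutoff: mean of compounds within control limits plus 3 SD, cut at about 15% in these data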;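 also: 0% = median of all compound wells on the plate and 100% = blocking peptide control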
# ADAM17 inh: ADAM17 inhibitors, primary screen, biochemical, QFRET; Disintegrin and metalloproteinase domain-containing protein 17 (Homo sapiens), P78536; recombinant ADAM17, EDANS/DABCYL FRET peptide cleavage; inhibition, % at 6.95 µM; AID 720648, 2013; 370,000 compounds, 0.83% hits;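 active = inhibition above the mean of compounds lying between control limits plus 3 SD, set per campaign, cut at about 8.5% in these data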;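 also: 0% = DMSO-only wells as the low control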
# MT1-MMP act inh: blockers of MT1-MMP proenzyme processing, primary screen, HT1080 RFP-PRO-GFP cells, GFP/RFP fluorescence | GFP/RFP ratio fluorescence, overnight; percent of plate control window, DMSO zero | GFP/RFP ratio change, % at 20 µM | 360,000 compounds, 0.061% hits | AID 651647, 2012;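 active = GFP/RFP ratio change of at least 30% with cell ATP level not reduced by more than half and red fluorescence within 50% of control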
#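 Compound: 20 µM single dose, 1% DMSO / System: HT1080 RFP-PRO-GFP cells / Controls: DMSO and RFP-L50D-GFP cell wells / Read-out basis: GFP/RFP fluorescence ratio / Schedule: overnight compound exposure at 37 °C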
# ADAM10 confirm: human ADAM10 inhibitors, confirmation, biochemical, QFRET, triplicate. shares compounds with ADAM10 inh. ADAM10 QFRET peptide cleavage, EDANS fluorescence. inhibition, % at 6.95 µM. 2,100 compounds, 1% hits;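 active = inhibition above about 20% chosen separately for each screening run, limit read from the data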;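 also: 0% = DMSO wells and 100% = marimastat wells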
# ADAM17 ctr: ADAM17 inhibitors, counter-screen for ADAM10 exosite inhibitor project, biochemical, QFRET, high throughput. AID 743214, 2013. shares compounds with ADAM10 inh. 2,100 compounds, 0.5% hits. ADAM17 QFRET peptide cleavage, EDANS fluorescence. inhibition, % at 6.95 µM;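 active = mean triplicate inhibition above the solvent-only control wells' mean plus 3 SD, cut at about 12% in these data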;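 also: 0% = DMSO wells and 100% = marimastat wells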
# Active calls of the source: *; . = no result given. In the library only some 1.6% were active in any assay of this set; here they are far more common.
SMILES,ADAM10 inh,DDE Tn7 FP inh,Tn6 DDE FP,ADAM17 inh,MT1-MMP act inh,ADAM10 confirm,ADAM17 ctr
COCCCNC(=O)C[C@H]1C[C@@]2(C(=O)OC)C(=C[C@H](C(C)C)O[C@@H]2C2CC2)N(Cc2ccccc2)C1=O,-6,1,-1,-3,.,.,.
NS(=O)(=O)c1ccc(CCNC(=O)c2cc(-c3cc(Cl)ccc3O)n[nH]2)cc1,23*,5,-4,2,2,2,2
O=C1[C@@H]2Cc3c([nH]c4ccccc34)C(c3ccccc3)N2C(=O)CN1C1CCN(Cc2ccccc2)CC1 (some centres not stated),11,-3,1,3,-7,.,.
CC(C)(C)OC(=O)NCCCCCNC(=O)c1[nH]cnc1C(=O)N[C@@H](CCCCNC(=O)OC(C)(C)C)C(=O)OC(C)(C)C,.,.,.,.,2,.,.
COc1ccccc1CCn1cnc(-c2ccc(F)cc2)c1CC(C)C,7,0,-3,3,.,.,.
CC(C)(C)N(Cc1cn(Cc2ccccc2)nn1)S(=O)(=O)c1ccccc1Br,9,-2,-2,6,.,.,.
COc1ccc(/C=N/Nc2cc(N3CCCC3)nc(N3CCCC3)n2)cc1,65*,-3,1,0,-23,-42,-17
Cc1ccccc1C(=O)N(C)[C@H]1C[C@H]2c3[nH]c4c(-c5ccccc5)cccc4c3CCN2C[C@H]1[C@H](C)O,-120,-2,2,-34,.,.,.
CCOC(=O)C1=CCN(S(=O)(=O)c2ccccc2C)C1c1ccccc1 (configuration not stated),-11,3,-1,-1,1,.,.
COc1ccccc1N1C(=O)C(Cl)=C(Nc2ccccc2O)C1=O,22*,-9,-6,7,-42,14,5
COc1ccc(CCN(Cc2cccs2)S(=O)(=O)c2ccccc2)cc1OC,10,-1,1,7,.,.,.
O=C(Nc1ccc(C(O)(C(F)(F)F)C(F)(F)F)cc1)c1c(F)cccc1F,8,-2,-2,2,.,.,.
CCOC(=O)c1ccc(N/C(=N\S(=O)(=O)c2ccccc2C)c2ccccc2)cc1,21*,6,-11,4,0,2,1
NS(=O)(=O)c1ccc(CCNc2nn3c(-c4cccc(OC(F)(F)F)c4)cnc3s2)cc1,21*,-4,5,6,-1,5,1
CC(=O)Nc1sc2c(c1-c1nc3ccccc3s1)CNC2,-98,5,0,-31,.,.,.
CC(=O)Oc1ccc2ccccc2c1C(NC(=O)Cc1ccccc1)c1ccc(Cl)cc1 (configuration not stated),22*,3,-8,9,-39,7,2
CCCCOCCCNC(=O)C[C@H]1C[C@@]2(C(=O)OC)C(=C[C@H](C(C)(C)C)O[C@@H]2C)N(Cc2cccc3ccccc23)C1=O,21*,11,-9,8,.,10,3
CC(=O)O[C@H]1[C@H](OC(C)=O)C[C@]2(OC(C)=O)C[C@H]1OC2=O,-4,-5,-5,-8,.,.,.
Nc1ccc(-c2c3ccc(=O)cc-3oc3cc(O)ccc23)cc1C(=O)O,12,-6,11,3,-52,.,.
CCc1c(-c2ccccc2)ncn1CCc1ccccc1OC,-7,3,8,-2,.,.,.
COc1ccc(C(Nc2cc(C)ccn2)c2ccc3ccc(C)nc3c2O)cc1 (configuration not stated),23*,9,2,1,5,20*,5
C[C@@H]1C=CCCO[C@]12C(=O)N(CC1CC1)c1cccc(Br)c12,1,-1,3,0,.,.,.
CC(=O)Nc1ccc(S(=O)(=O)Nc2cccc3[nH]ncc23)cc1,-9,-1,-3,-1,-3,.,.
COc1cccc(C(O)c2nc(-c3ccccc3C)cs2)c1 (configuration not stated),20*,-5,1,8,3,1,0
COc1ccc(-n2c(SCc3cccc4ccccc34)nnc2-c2ccccc2)cc1,6,2,-8,3,.,.,.
SMILES,ADAM10 inh,DDE Tn7 FP inh,Tn6 DDE FP,ADAM17 inh,MT1-MMP act inh,ADAM10 confirm,ADAM17 ctr
CCc1ccc(NSc2ccccc2[N+](=O)[O-])cc1,20*,-1,1,8,0,6,2
O=C(NC1CCCCC1)[C@H](CSCc1ccccc1)N1Cc2ccccc2C1=O,22*,-3,-2,7,-13,1,0
C/C=C(\C)C(=O)N1CC2(CC(c3cccc(NC(=O)COc4ccc(Cl)cc4)c3)=NO2)C[C@@H]1C(N)=O (some centres not stated),85*,-1,3,-3,8,1,1
CCCCC[C@@H](C)N1C[C@H](COCc2ccccc2)Oc2cc(N3CCC[C@H]3CO)ccc2S1(=O)=O,-2,-6,-6,-1,4,.,.
CCOc1cc(CNn2cn[nH]c2=S)cc(Cl)c1OCc1ccccc1F,25*,5,0,12*,-8,0,0
Cc1cccc(N=Nc2c(C)nn(-c3ccccc3)c2N)c1C,23*,-4,1,6,-1,7,3
CCOC(=O)[C@@H]1c2[nH]c3ccccc3c2C[C@@]2(C(=O)OC)C=CCN12,-47,4,-7,-21,.,.,.
COc1ccc(CCn2c(-c3ccc(C(C)(C)C)cc3)n[nH]c2=S)cc1OC,24*,3,-2,2,2,0,0

# High-throughput results as filed in PubChem.
